Test results published in ChEMBL document CHEMBL4428065, “Fulvestrant-3 Boronic Acid (ZB716): An Orally Bioavailable Selective Estrogen Receptor Downregulator (SERD)” (J Med Chem, 2016).
The source made the active and inactive calls. The calls are words filed in the database; no cut-off is given here.

Legend:
[1] = tested on: T47D; assay: Antiproliferative activity against human T47D cells after 5 days by coulter counter analysis; assay type: functional, cell-based; details: 120 h
How it was run: (§1)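 Cells plated at 50000/well in 5% FBS phenol red-free DMEM; treated with six concentrations from 10−10 to 10−5 M for 5 days, DMSO vehicle controls. Viable cells counted by Coulter counter; survival ratio = treated/vehicle viable cells (control 100%). IC50 derived from dose–response curves. Cultures at 37 °C, 5% CO2.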

[2] = tested on: T47D; assay: Antiproliferative activity against human tamoxifen-resistant T47D cells over-expressing PKC-alpha after 5 days by coulter counter analysis; assay type: functional, cell-based; details: 120 h; how it was run: as §1
[3] = Half life in C57BL/6 mouse at 8.3 mg/kg, sc by HPLC-MS/MS analysis; assay type: ADME, organism-based; details: in vivo
[4] = tested on: MCF7; assay: Antiproliferative activity against human MCF7 cells after 5 days by coulter counter analysis; assay type: functional, cell-based; details: MCF7, 120 h
How it was run: (§2)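 Cells were plated at 50000/well in 5% FBS phenol red-free DMEM. The tamoxifen-resistant line came from prolonged 4-hydroxytamoxifen exposure of MCF-7. Cells were treated 5 days at six concentrations from 10−10 to 10−5 M, with DMSO vehicle. Viable cells were counted by Coulter counter, survival expressed relative to vehicle, and IC50 taken from dose-response curves.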

[5] = tested on: MCF7; assay: Antiproliferative activity against human tamoxifen-resistant MCF7 cells after 5 days by coulter counter analysis; assay type: functional, cell-based; details: MCF7, 120 h; how it was run: as §2
[6] = target: T1, Estrogen receptor (Homo sapiens) (UniProt P03372); assay: (§3) Downregulation of ER-alpha expression in human T47D cells measured after 5 days by Western blot analysis; assay type: cell-based
T1 sequence (whole entry): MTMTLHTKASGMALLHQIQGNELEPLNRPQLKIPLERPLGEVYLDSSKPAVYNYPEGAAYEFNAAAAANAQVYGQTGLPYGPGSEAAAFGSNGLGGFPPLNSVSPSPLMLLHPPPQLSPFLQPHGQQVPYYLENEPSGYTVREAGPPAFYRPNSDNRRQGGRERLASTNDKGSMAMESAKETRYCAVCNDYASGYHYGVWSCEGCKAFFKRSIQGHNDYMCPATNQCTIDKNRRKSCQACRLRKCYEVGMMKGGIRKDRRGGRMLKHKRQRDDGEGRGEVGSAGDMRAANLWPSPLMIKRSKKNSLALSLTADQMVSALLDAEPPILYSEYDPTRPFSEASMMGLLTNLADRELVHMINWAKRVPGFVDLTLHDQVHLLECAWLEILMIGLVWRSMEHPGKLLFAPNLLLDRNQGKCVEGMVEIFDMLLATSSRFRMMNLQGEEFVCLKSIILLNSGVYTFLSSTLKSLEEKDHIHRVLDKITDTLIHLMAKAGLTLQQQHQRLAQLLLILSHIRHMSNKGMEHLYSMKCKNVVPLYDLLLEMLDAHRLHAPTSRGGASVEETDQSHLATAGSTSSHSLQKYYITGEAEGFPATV

[7] = target: T1, Estrogen receptor (Homo sapiens); assay: Antiestrogenic activity at estrogen receptor in human T47D-KBluc cells assessed as inhibition of estradiol activity by luciferase reporter gene assay relative to estradiol control; assay type: cell-based
How it was run: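 T47D-kb-Luc cells stably carry an ERE-driven firefly luciferase. Antagonism was read as inhibition of the signal induced by 0.01 nM estradiol, testing 0.1, 1 and 10 nM. Luminescence was normalized to the estradiol control, run in quadruplicate in at least three separate experiments, and given as mean ± SD.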

[8] = Cmax in C57BL/6 mouse at 8.3 mg/kg, sc by HPLC-MS/MS analysis; assay type: ADME, organism-based; design: dose 8.3 mg/kg, route subcutaneous; details: in vivo
[9] = target: T1, Estrogen receptor (Homo sapiens); assay: (§4) Downregulation of ER-alpha expression in human tamoxifen-resistant T47D cells over-expressing PKC-alpha measured after 5 days by Western blot analysis; assay type: cell-based
[10] = AUC in C57BL/6 mouse at 8.3 mg/kg, sc by HPLC-MS/MS analysis; assay type: ADME, organism-based; details: in vivo
[11] = target: T1, Estrogen receptor (Homo sapiens); assay: Antagonistic activity at estrogen receptor in human MCF7 cells assessed as suppression of TFF1 expression 10^-8 to 10^-7 M measured after 48 hrs by real-time PCR analysis; assay type: cell-based
How it was run: (§5)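 MCF-7 cells were seeded in DMEM with 5% FBS, then switched to phenol red-free DMEM with 5% charcoal-stripped FBS for 48 h. They were treated 48 h with vehicle, E2, or test compound + E2. Expression was measured by real-time PCR, with fold change calculated by 2^−ΔΔCt normalized to five reference genes (18S rRNA, HPRT1, RPL13A, GAPDH, ACTB).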

[12] = AUC in C57BL/6 mouse at 8.3 mg/kg administered through oral gavage by HPLC-MS/MS analysis; assay type: ADME, organism-based; details: in vivo
How it was run: (§6)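 Female C57BL/6 mice, n = 5, given a single 8.3 mg/kg oral gavage in PBS/ethanol. Orbital sinus blood was drawn into EDTA at 1, 3, 6, 24 and 48 h, with each group sampled once. Analysis by UPLC-MS/MS on a C18 column with a water/acetonitrile 0.05% formic acid gradient.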

[13] = target: T2, Estrogen receptor (Homo sapiens, UniProt P03372); assay: as §3; assay type: cell-based
T2 sequence (P03372 whole entry): T1 sequence (whole entry)

[14] = target: T1, Estrogen receptor (Homo sapiens); assay: Antagonistic activity at estrogen receptor in human MCF7 cells assessed as suppression of PDZK1 expression 10^-8 to 10^-7 M measured after 48 hrs by real-time PCR analysis; assay type: cell-based; how it was run: as §5
[15] = target: T1, Estrogen receptor (Homo sapiens); assay: Antagonistic activity at estrogen receptor in human MCF7 cells assessed as suppression of PGR expression 10^-8 to 10^-7 M measured after 48 hrs by real-time PCR analysis; assay type: cell-based; how it was run: as §5
[16] = Half life in C57BL/6 mouse at 8.3 mg/kg administered through oral gavage by HPLC-MS/MS analysis; assay type: ADME, organism-based; details: in vivo; how it was run: as §6
[17] = target: T1, Estrogen receptor (Homo sapiens); assay: Antagonistic activity at estrogen receptor in human MCF7 cells assessed as suppression of EGR3 expression at 10^-8 to 10^-7 M measured after 48 hrs by real-time PCR analysis; assay type: cell-based; how it was run: as §5
[18] = target: T2, Estrogen receptor; assay: Displacement of fluoromone ligand from recombinant ER-alpha (unknown origin) by LanthaScreen TR-FRET assay
How it was run: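 Competitive TR-FRET binding with recombinant ERα, in which test compound displaces a fluormone tracer. Six to ten concentrations spanning the IC50 were tested in quadruplicate, and IC50 was taken from the competition curves.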

[19] = target: T2, Estrogen receptor; assay: as §4; assay type: cell-based
[20] = Cmax in C57BL/6 mouse at 8.3 mg/kg administered through oral gavage by HPLC-MS/MS analysis; assay type: ADME, organism-based; design: dose 8.3 mg/kg, route oral; details: in vivo; how it was run: as §6
[21] = target: T1, Estrogen receptor (Homo sapiens); assay: Antagonistic activity at estrogen receptor in human MCF7 cells assessed as suppression of WISP1 expression 10^-8 to 10^-7 M measured after 48 hrs by real-time PCR analysis; assay type: cell-based; how it was run: as §5

| SMILES | IC50 [1] | IC50 [2] | IC50 [4] | IC50 [5] | inhibition [6] | inhibition [7] | inhibition [9] | other results |
| --- | --- | --- | --- | --- | --- | --- | --- | --- |
| CC/C(=C(\c1ccc(O)cc1)c1ccc(OCCN(C)C)cc1)c1ccccc1 [AFIMOXIFENE] | 24 nM | 540 nM |  |  |  |  |  |  |
| C[C@]12CC[C@@H]3c4ccc(O)cc4C[C@@H](CCCCCCCCC[S+]([O-])CCCC(F)(F)C(F)(F)F)[C@H]3[C@@H]1CC[C@@H]2O (stereo not given in full) [FULVESTRANT] | 1.2 nM | 42 nM | 1.5 nM | 44 nM | Dose-dependent effect | Dose-dependent effect | Dose-dependent effect | half-life [3]: 14 h; Cmax [8]: 15.2 ng/mL; AUC [10]: 158 ng·h/mL |
| C[C@]12CC[C@@H]3c4ccc(B(O)O)cc4C[C@@H](CCCCCCCCC[S+]([O-])CCCC(F)(F)C(F)(F)F)[C@H]3[C@@H]1CC[C@@H]2O (stereo not given in full) [ZB-716] | 6.1 nM | 37 nM | 3.2 nM | 69 nM | Dose-dependent effect | Dose-dependent effect | Dose-dependent effect | inhibition [11]: Active; AUC [12]: 2547.1 ng·h/mL; IC50 [13]: 7.8 nM; inhibition [14]: Active; inhibition [15]: Active; t1/2 [16]: 23.5 h; inhibition [17]: Active; IC50 [18]: 4.1 nM; IC50 [19]: 12.7 nM; Cmax [20]: 169.8 ng/mL; inhibition [21]: Active |
